Published values gathered from unrelated publications.
Compare with care: the assays were run in different laboratories.
DYRK1B: Dual specificity tyrosine-phosphorylation-regulated kinase 1B (DYRK1B, Homo sapiens, UniProt Q9Y463)
PTGS2: Prostaglandin G/H synthase 2 (PTGS2, Homo sapiens, UniProt P35354)

The ΔTm of `C[S+]([O-])c1ccc(-c2nc(-c3ccncc3)c(-c3ccc(F)cc3)[nH]2)cc1` (centres unmarked) is reported as 0.59 °C (Bromodomain testis-specific protein, BD2 (BRDT, Homo sapiens, UniProt Q58F21); thermal stability; DSF; 10 µM).
With `O=C(O)c1ccc2c(c1)nc(Nc1ccc(F)c(Cl)c1)c1ncncc12` the remaining activity was 60% (DYRK1B; enzyme activity; inhibitor; radiometric; 1 µM).
For `Cc1cnc(Nc2ccc(OCCN3CCCC3)cc2)nc1Nc1cccc(S(=O)(=O)NC(C)(C)C)c1`, the ΔTm was 3.38 °C (Bromodomain testis-specific protein, BD1 (BRDT, Homo sapiens, UniProt Q58F21); thermal stability; DSF; 10 µM).
With `O=c1cc(-c2ccc(O)cc2)oc2cc(O)cc(O)c12` the inhibition was 16.4% (PTGS2; enzyme activity; inhibitor; 0.49 µg/mL).
With `NS(=O)(=O)c1ccc(Nc2nc(-c3ccc(F)cc3)c3ccccc3n2)cc1` the remaining binding was 54% (CREB-binding protein (CREBBP, Homo sapiens, UniProt Q92793); binding; competition with immobilised ligand; 1 µM).
The inhibition of `O=C(O)c1ccc(O)cc1` is reported as 19.4% (PTGS2; enzyme activity; inhibitor; 0.49 µg/mL).
For `Cc1cc2c(cc1N1C(=O)c3cccc4c(Cl)ccc(c34)C1=O)n(C)c(=O)n2C`, the ΔTm was 0.3 °C (Transcription intermediary factor 1-beta (TRIM28, Homo sapiens, UniProt Q13263); thermal stability; DSF; 10 µM).
For `O=C(O)c1ccc2c(c1)nc(Nc1cccc(F)c1)c1ccncc12`, the remaining activity was 13% (DYRK1B; enzyme activity; inhibitor; radiometric; 1 µM).
